According to ChEMBL document CHEMBL5058577, “EUbOPEN Chemogenomics Library 2 (Multiplex)” (2022):

Test system: Fibroblast
Test: Multiplex assay against human fibroblast
Assay type: toxicity, cell-based
In short: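 Cells were classed with CellPathfinder machine-learning gating, first as Hoechst high-intensity objects or normal cells, then (normal cells) as healthy, pyknosed or fragmented nuclei, and finally (pyknosed cells) as mitotic or apoptotic. Staining of live cells at seeding used Hoechst33342, BioTracker Green Microtubule Cytoskeleton Dye, MitoTracker Red and Annexin V Alexa Fluor 680, with imaging on a CQ1 microscope at 37°C and 5% CO2 after compound addition. Tubulin, mitochondrial-mass and membrane-permeability phenotypes are per cents of healthy-nucleus cells.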

[1] = 12 h, 1 µM, compound concentration 1 uM, replicate 1
[2] = 12 h, 1 µM, compound concentration 1 uM, replicate 2
[3] = 12 h, 10 µM, compound concentration 10 uM, replicate 1
[4] = 12 h, 10 µM, compound concentration 10 uM, replicate 2
[5] = 24 h, 1 µM, compound concentration 1 uM, replicate 1
[6] = 24 h, 1 µM, compound concentration 1 uM, replicate 2
[7] = 24 h, 10 µM, compound concentration 10 uM, replicate 1
[8] = 24 h, 10 µM, compound concentration 10 uM, replicate 2
[9] = 48 h, 1 µM, compound concentration 1 uM, replicate 1
[10] = 48 h, 1 µM, compound concentration 1 uM, replicate 2
[11] = 48 h, 10 µM, compound concentration 10 uM, replicate 1
[12] = 48 h, 10 µM, compound concentration 10 uM, replicate 2

## Cl.NCCc1ccc(O)c(O)c1 [DOPAMINE HYDROCHLORIDE]
[1]
  Population Apoptotic (%): 42%
  Population Fragmented Nuclei (%): 13%
  Population Healthy Nuclei (%): 63%
  Population Hoechst High Intensity Objects (%): 1%
  Population Membrane Permeable-Phenotype (%): 0%
  Population Mitochondria Different-Phenotype (%): 1%
  Population Mitotic Cells (%): 57%
  Population Normal (%): 98%
  Population Pyknosed Nuclei (%): 23%
  Population Tubulin-Different-Phenotype (%): 34%
  Total Cell Count: 115
[2]
  Population Apoptotic (%): 44%
  Population Fragmented Nuclei (%): 34%
  Population Healthy Nuclei (%): 40%
  Population Membrane Permeable-Phenotype (%): 4%
  Population Mitochondria Different-Phenotype (%): 6%
  Population Mitotic Cells (%): 55%
  Population Pyknosed Nuclei (%): 24%
  Population Tubulin-Different-Phenotype (%): 45%
  Total Cell Count: 152
[3]
  Population Apoptotic (%): 56%
  Population Fragmented Nuclei (%): 14%
  Population Healthy Nuclei (%): 62%
  Population Hoechst High Intensity Objects (%): 3%
  Population Membrane Permeable-Phenotype (%): 0%
  Population Mitochondria Different-Phenotype (%): 3%
  Population Mitotic Cells (%): 43%
  Population Normal (%): 96%
  Population Pyknosed Nuclei (%): 23%
  Population Tubulin-Different-Phenotype (%): 14%
  Total Cell Count: 135
[4]
  Population Apoptotic (%): 41%
  Population Fragmented Nuclei (%): 35%
  Population Healthy Nuclei (%): 40%
  Population Hoechst High Intensity Objects (%): 4%
  Population Membrane Permeable-Phenotype (%): 6%
  Population Mitochondria Different-Phenotype (%): 6%
  Population Mitotic Cells (%): 58%
  Population Normal (%): 95%
  Population Tubulin-Different-Phenotype (%): 44%
  Total Cell Count: 127
[5]
  Population Apoptotic (%): 55%
  Population Fragmented Nuclei (%): 14%
  Population Healthy Nuclei (%): 69%
  Population Hoechst High Intensity Objects (%): 0%
  Population Membrane Permeable-Phenotype (%): 1%
  Population Mitochondria Different-Phenotype (%): 1%
  Population Mitotic Cells (%): 44%
  Population Normal (%): 99%
  Population Pyknosed Nuclei (%): 16%
  Population Tubulin-Different-Phenotype (%): 31%
  Total Cell Count: 112
[6]
  Population Apoptotic (%): 51%
  Population Fragmented Nuclei (%): 34%
  Population Healthy Nuclei (%): 47%
  Population Hoechst High Intensity Objects (%): 2%
  Population Membrane Permeable-Phenotype (%): 7%
  Population Mitochondria Different-Phenotype (%): 0%
  Population Mitotic Cells (%): 48%
  Population Normal (%): 97%
  Population Pyknosed Nuclei (%): 18%
  Population Tubulin-Different-Phenotype (%): 37%
  Total Cell Count: 150
[7]
  Population Apoptotic (%): 55%
  Population Fragmented Nuclei (%): 16%
  Population Healthy Nuclei (%): 69%
  Population Hoechst High Intensity Objects (%): 2%
  Population Membrane Permeable-Phenotype (%): 1%
  Population Mitochondria Different-Phenotype (%): 5%
  Population Mitotic Cells (%): 44%
  Population Normal (%): 97%
  Population Pyknosed Nuclei (%): 13%
  Population Tubulin-Different-Phenotype (%): 22%
  Total Cell Count: 136
[8]
  Population Apoptotic (%): 47%
  Population Fragmented Nuclei (%): 37%
  Population Healthy Nuclei (%): 46%
  Population Hoechst High Intensity Objects (%): 3%
  Population Membrane Permeable-Phenotype (%): 3%
  Population Mitochondria Different-Phenotype (%): 7%
  Population Mitotic Cells (%): 52%
  Population Normal (%): 96%
  Population Pyknosed Nuclei (%): 15%
  Population Tubulin-Different-Phenotype (%): 56%
  Total Cell Count: 126
[9]
  Population Apoptotic (%): 36%
  Population Fragmented Nuclei (%): 22%
  Population Healthy Nuclei (%): 66%
  Population Hoechst High Intensity Objects (%): 6%
  Population Membrane Permeable-Phenotype (%): 1%
  Population Mitochondria Different-Phenotype (%): 2%
  Population Mitotic Cells (%): 63%
  Population Normal (%): 93%
  Population Pyknosed Nuclei (%): 10%
  Population Tubulin-Different-Phenotype (%): 28%
  Total Cell Count: 110
[10]
  Population Apoptotic (%): 38%
  Population Fragmented Nuclei (%): 33%
  Population Healthy Nuclei (%): 52%
  Population Membrane Permeable-Phenotype (%): 5%
  Population Mitochondria Different-Phenotype (%): 3%
  Population Mitotic Cells (%): 61%
  Population Pyknosed Nuclei (%): 14%
  Population Tubulin-Different-Phenotype (%): 43%
  Total Cell Count: 159
[11]
  Population Apoptotic (%): 87%
  Population Fragmented Nuclei (%): 21%
  Population Healthy Nuclei (%): 66%
  Population Hoechst High Intensity Objects (%): 4%
  Population Membrane Permeable-Phenotype (%): 0%
  Population Mitochondria Different-Phenotype (%): 4%
  Population Mitotic Cells (%): 12%
  Population Normal (%): 95%
  Population Pyknosed Nuclei (%): 11%
  Population Tubulin-Different-Phenotype (%): 25%
  Total Cell Count: 141
[12]
  Population Apoptotic (%): 90%
  Population Fragmented Nuclei (%): 31%
  Population Healthy Nuclei (%): 60%
  Population Hoechst High Intensity Objects (%): 0%
  Population Membrane Permeable-Phenotype (%): 7%
  Population Mitotic Cells (%): 10%
  Population Normal (%): 99%
  Population Pyknosed Nuclei (%): 8%
  Population Tubulin-Different-Phenotype (%): 56%
  Total Cell Count: 116
